According to ChEMBL document CHEMBL2021927, “Synthesis and evaluation of the cytotoxicities of tetraindoles: observation that the 5-hydroxy tetraindole (SK228) induces G₂ arrest and apoptosis in human breast cancer cells” (J Med Chem, 2012):
Active and inactive are the calls of the source. No cut-off for these calls is given here.

Experiments:
MDA-MB-231 [1] = assay: Induction of apoptosis in human MDA-MB-231 cells assessed as increase in late apoptotic cells at 0.4 uM by annexinV propidium iodide staining-based flow cytometric analysis; format: functional, cell-based; settings: TDE = time-dependent effect
Method in brief: (§1)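 MDA-MB-231 cells treated with 0.4 μM, washed twice in PBS and stained with annexin V-FITC/propidium iodide. Populations scored as viable (both negative), early apoptotic (annexin V positive, PI negative) or late apoptotic/dead (both positive).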

MDA-MB-231 [2] = assay: Decrease in cyclin B1 expression in human MDA-MB-231 cells at 0.8 uM after 48 hrs by Western blot analysis; format: functional, cell-based
Method in brief: (§2)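 MDA-MB-231 cells treated with 0.2, 0.4 or 0.8 μM for 24 and 48 h. Attached and floating cells were lysed in RIPA-type buffer with protease inhibitors, and protein was quantified by BCA. Equal protein was run on 10%/15% SDS-PAGE and transferred to nitrocellulose. Blots were probed 1 h at room temperature for phospho-cdc2, cyclin B1, caspase-3, bak/bcl-2 or actin loading control, with HRP secondary and ECL detection.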

MCF7 [3] = assay: Ratio of IC50 for cyclic tetramer to compound for human MCF7 cells after 48 hrs by MTT assay; format: functional
[4] = Growth inhibition of human Detroit 551 cells at 20 uM after 48 hrs by MTT assay; format: cell-based; settings: read-out: GI
Method in brief: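 MTT viability assay with 48 h exposure at a single 20 μM concentration. Result given as percent inhibition of cell growth; n = 3.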

MDA-MB-231 [5] = assay: Growth inhibition of human MDA-MB-231 cells after 48 hrs by MTT assay; format: functional, cell-based
MDA-MB-231 [6] = assay: Cell cycle arrest in human MDA-MB-231 cells at accumulation at S phase at 0.8 uM after 24 hrs by propidium iodide staining-based flow cytometric analysis (reference value: 20%); format: functional
SW48 = assay: Selectivity ratio of IC50 for human MT10 cells to IC50 for human SW48 cells
Method in brief: (§3)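 Ratio of the IC50 in normal M10 cells to the IC50 in each cancer line. […] The paper reports the fold difference as the normal-cell to tumour-cell IC50 ratio.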

MDA-MB-231 [7] = assay: Ratio of IC50 for cyclic tetramer to compound for human MDA-MB-231 cells after 48 hrs by MTT assay; format: functional
A549 [8] = assay: Selectivity ratio of IC50 for human MT10 cells to IC50 for human A549 cells; method in brief: as §3
MDA-MB-231 [9] = assay: Induction of apoptosis in human MDA-MB-231 cells assessed as caspase 3 cleavage after 24 to 48 hrs by Western blot analysis; format: functional, cell-based; method in brief: as §2
MDA-MB-231 [10] = assay: Cell cycle arrest in human MDA-MB-231 cells at accumulation at G2/M phase at 0.8 uM after 48 hrs by propidium iodide staining-based flow cytometric analysis (reference value: 32%); format: functional
MDA-MB-231 [11] = assay: Induction of apoptosis in human MDA-MB-231 cells assessed as PARP cleavage after 24 to 48 hrs by Western blot analysis; format: functional, cell-based
MDA-MB-468 [12] = assay: Selectivity ratio of IC50 for human MT10 cells to IC50 for human MDA-MB-468 cells; method in brief: as §3
MDA-MB-231 [13] = assay: Cell cycle arrest in human MDA-MB-231 cells at accumulation at subG1 phase at 0.8 uM after 24 hrs by propidium iodide staining-based flow cytometric analysis (reference value: 2%); format: functional
MDA-MB-231 [14] = assay: Induction of apoptosis in human MDA-MB-231 cells assessed as bcl-2 protein level after 24 to 48 hrs by Western blot analysis; format: functional, cell-based; method in brief: as §2
MDA-MB-231 [15] = assay: Induction of apoptosis in human MDA-MB-231 cells assessed as bak protein level after 24 hrs by Western blot analysis; format: functional, cell-based; method in brief: as §2
MCF7 [16] = assay: Selectivity ratio of IC50 for human MT10 cells to IC50 for human MCF7 cells; method in brief: as §3
Detroit 551 [17] = assay: Selectivity ratio of IC50 for human Detroit 551 cells to IC50 for human SW620 cells
Detroit 551 [18] = assay: Selectivity ratio of IC50 for human Detroit 551 cells to IC50 for human U87MG cells
[19] = Growth inhibition of human U87MG cells after 48 hrs by MTT assay; format: functional, cell-based, U-87MG ATCC; settings: U-87 MG
SW480 [20] = assay: Growth inhibition of human SW480 cells after 48 hrs by MTT assay; format: functional, cell-based; settings: SW480, 48 h
[21] = Selectivity ratio of IC50 for human MT10 cells to IC50 for human SW620 cells; format: ADME, cell-based, SW-620; settings: MT10 cells and SW620 cells; method in brief: as §3
Detroit 551 [22] = assay: Selectivity ratio of IC50 for human Detroit 551 cells to IC50 for human A549 cells
MDA-MB-231 [23] = assay: Increase in cyclin B1 expression in human MDA-MB-231 cells after 48 hrs by Western blot analysis; format: functional, cell-based; method in brief: as §2
MDA-MB-231 [24] = assay: Induction of apoptosis in human MDA-MB-231 cells assessed as increase in early apoptotic cells at 0.4 uM by annexinV propidium iodide staining-based flow cytometric analysis; format: functional, cell-based; settings: TDE = time-dependent effect; method in brief: as §1
A549 [25] = assay: Growth inhibition of human A549 cells after 48 hrs by MTT assay; format: functional, cell-based; settings: A549, 48 h
MCF7 [26] = assay: Selectivity ratio of IC50 for human Detroit 551 cells to IC50 for human MCF7 cells
MDA-MB-231 [27] = assay: Cell cycle arrest in human MDA-MB-231 cells at accumulation at G2/M phase at 0.8 uM after 24 hrs by propidium iodide staining-based flow cytometric analysis (reference value: 30%); format: functional
MDA-MB-468 [28] = assay: Growth inhibition of human MDA-MB-468 cells after 48 hrs by MTT assay; format: functional, cell-based; settings: MDA-MB-468, 48 h
MDA-MB-361 [29] = assay: Selectivity ratio of IC50 for human MT10 cells to IC50 for human MDA-MB-361 cells; method in brief: as §3
SW480 [30] = assay: Selectivity ratio of IC50 for human MT10 cells to IC50 for human SW480 cells; method in brief: as §3
MDA-MB-231 [31] = assay: Increase in cdc2 phosphorylation at Tyr15 expression in human MDA-MB-231 cells after 24 hrs by Western blot analysis; format: functional, cell-based; method in brief: as §2
SW-620 = assay: Growth inhibition of human SW620 cells after 48 hrs by MTT assay; format: functional, cell-based; settings: SW-620, 48 h
MDA-MB-361 [32] = assay: Selectivity ratio of IC50 for human Detroit 551 cells to IC50 for human MDA-MB-361 cells
MCF7 [33] = assay: Ratio of IC50 for 3,3'-diindolylmethane to compound for human MCF7 cells after 48 hrs by MTT assay; format: functional
MDA-MB-231 [34] = assay: Antiproliferative activity against human MDA-MB-231 cells assessed as decrease in cell count at 0.1 to 0.8 uM by trypan blue dye exclusion assay; format: functional, cell-based; settings: TDE = time-dependent effect
Method in brief: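 MDA-MB-231 cells seeded at 2 × 10^5 per well in 6-well plates, treated 24 h later in triplicate with compound (0.1–0.8 μM) or DMSO vehicle in 10% FBS DMEM/F12. Cells harvested by trypsinization at 24, 48 and 72 h, stained with 0.4% trypan blue and counted on a hemocytometer; three independent experiments.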

MDA-MB-468 [35] = assay: Selectivity ratio of IC50 for human Detroit 551 cells to IC50 for human MDA-MB-468 cells
MDA-MB-231 [36] = assay: Selectivity ratio of IC50 for human Detroit 551 cells to IC50 for human MDA-MB-231 cells
MDA-MB-231 [37] = assay: Increase in cdc2 phosphorylation at Tyr15 expression in human MDA-MB-231 cells after 48 hrs by Western blot analysis; format: functional, cell-based; method in brief: as §2

## Oc1ccc2[nH]cc(C(c3ccc(C(c4c[nH]c5ccc(O)cc45)c4c[nH]c5ccc(O)cc45)cc3)c3c[nH]c4ccc(O)cc34)c2c1
MDA-MB-231 [1]
  Activity: tde
MDA-MB-231 [2]
  Activity: Active
MCF7 [3]
  Ratio IC50: 2
[4]
  inhibition at 48 h, 20 µM: 47%
MDA-MB-231 [5]
  inhibition: Dose-dependent effect
MDA-MB-231 [5]; MDA-MB-231, 48 h
  IC50: 450 nM
MDA-MB-231 [6]
  Activity: 23%
SW48
  Ratio IC50: 6.6
MDA-MB-231 [7]
  Ratio IC50: 2
A549 [8]
  Ratio IC50: 2
MDA-MB-231 [9]
  Activity: Dose-dependent effect
MDA-MB-231 [10]
  Activity: 34%
MDA-MB-231 [11]
  Activity: Dose-dependent effect
MDA-MB-468 [12]
  Ratio IC50: 7
MDA-MB-231 [13]
  Activity: 6%
MDA-MB-231 [14]
  Activity: Dose-dependent effect
MDA-MB-231 [15]
  Activity: Active
MCF7 [16]
  Ratio IC50: 6.6
Detroit 551 [17]
  Ratio IC50: > 20
Detroit 551 [18]
  Ratio IC50: > 7.3
[19]
  IC50: 2730 nM
SW480 [20]
  IC50: 370 nM
[21]
  selectivity ratio: 5.9
Detroit 551 [22]
  Ratio IC50: > 6.9
MDA-MB-231 [23]
  Activity: Dose-dependent effect
MDA-MB-231 [24]
  Activity: tde
A549 [25]
  IC50: 2890 nM
MCF7 [26]
  Ratio IC50: > 22.7
MDA-MB-231 [27]
  Activity: 40%
MDA-MB-468 [28]
  IC50: 830 nM
MDA-MB-361 [29]
  Ratio IC50: 2.8
SW480 [30]
  Ratio IC50: 15.7
MDA-MB-231 [31]
  Activity: Dose-dependent effect
SW-620
  IC50: 980 nM
MDA-MB-361 [32]
  Ratio IC50: > 9.7
MCF7 [33]
  Ratio IC50: 57
MDA-MB-231 [34]
  Activity: tde
MDA-MB-468 [35]
  Ratio IC50: > 24
MDA-MB-231 [36]
  Ratio IC50: > 44
MDA-MB-231 [37]
  Activity: Dose-dependent effect
